Experiments:
[1] = Molar concentration required to give a sensitizer enhancement ratio of 1.6 in hypoxic […] (V79) cells.; assay type: functional, Cricetulus griseus
How it was run: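 Hypoxic Chinese hamster V79-379A cells irradiated in vitro with compound present; C1.6 = molar concentration of compound giving a sensitizer enhancement ratio of 1.6.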

[2] = tested on: V79-379A (Chinese hamster lung fibroblasts); test: Cytotoxicity in nitrogen (MMT assay).
[3] = Differential toxicity expressed as the ratio of C50 (air) to C50 (nitrogen); assay type: functional
How it was run: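 Differential toxicity = C50(air)/C50(N2), with each C50 from the MTT assay on V79-379A cells under air or nitrogen; mean of at least three experiments.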

[4] = tested on: V79-379A (Chinese hamster lung fibroblasts); test: Cytotoxicity in air (MMT assay).
[5] = Compound was tested for persistent physical or behavioral effects in C3H/He mice; assay type: functional, Mus musculus
How it was run: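 Toxicity screen in C3H/He mice: single injection as PBS (pH 7.3) solution or suspension, 0.5 or 1.0 mL per 25 g body weight, doses raised until solubility or toxicity limited; animals watched for acute, severe or persistent physical or behavioural changes (e.g. piloerection, respiration rate, locomotor activity for about 1 h).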

Row | Compound | C1.6 [1] | C50 [2] | d tox [3] | C50 [4] | Max dose [5]
1 | Br.O=[N+]([O-])c1nccn1CC(O)CNCCBr (configuration not stated) | 0.1 mM | 0.09 mM | 25.6 | 2.3 mM | –
2 | CC1(C)CN1CC(O)CNC(=O)/C=C/c1ccc([N+](=O)[O-])o1 (configuration not stated) | 0.008 mM | 0.01 mM | 4.5 | 0.045 mM | –
3 | O=[N+]([O-])c1nccn1CC(O)CN1CC1 (configuration not stated) | 0.1 mM | 0.0045 mM | 66.6 | 0.3 mM | –
4 | O=C(NCC1CO1)c1ccc([N+](=O)[O-])o1 (configuration not stated) | 0.02 mM | 0.05 mM | 1 | 0.05 mM | 50 mM/kg
5 | O=C(/C=C/c1ccc([N+](=O)[O-])o1)NCC1CO1 (configuration not stated) | 0.008 mM | 0.01 mM | 3 | 0.03 mM | 25 mM/kg
6 | Cc1oc([N+](=O)[O-])cc1C(=O)NCC1CO1 (configuration not stated) | 0.04 mM | 0.1 mM | 1 | 0.1 mM | –
7 | C=CCNC(=O)c1ccc([N+](=O)[O-])o1 | 0.05 mM | 0.045 mM | 1.8 | 0.08 mM | –
8 | C[C@@H]1[C@H](C)N1CC(O)CNC(=O)c1ccc([N+](=O)[O-])o1 (some centres not stated) | 0.05 mM | 0.02 mM | 3 | 0.06 mM | –
9 | COCC(O)Cn1ccnc1[N+](=O)[O-] (configuration not stated) [MISONIDAZOLE] | 0.3 mM | 4 mM | 11.3 | 45 mM | –
10 | Br.NC(=O)N/N=C/c1ccc([N+](=O)[O-])o1 | 0.05 mM | 0.2 mM | 8.5 | 1.7 mM | –
11 | CC1(C)CN1C(=O)c1ccc([N+](=O)[O-])o1 | 0.1 mM | 0.18 mM | 1 | 0.18 mM | –
12 | C[C@@H]1[C@H](C)N1CC(O)CNC(=O)/C=C/c1ccc([N+](=O)[O-])o1 (some centres not stated) | 0.035 mM | 0.04 mM | 1.8 | 0.07 mM | –
13 | C=CCNC(=O)c1cc([N+](=O)[O-])c(C)o1 | – | 0.03 mM | 0.5 | 0.015 mM | –
14 | Br.C[C@H](Br)[C@H](C)NCC(O)CNC(=O)c1ccc([N+](=O)[O-])o1 (some centres not stated) | 0.03 mM | 0.025 mM | 5.6 | 0.14 mM | –
15 | C=CCOC(=O)c1ccc([N+](=O)[O-])o1 | 0.05 mM | 0.025 mM | 4 | 0.1 mM | –
16 | CC1(C)CN1CC(O)CNC(=O)c1ccc([N+](=O)[O-])o1 (configuration not stated) | 0.04 mM | 0.075 mM | 2 | 0.15 mM | –
17 | C=CCNC(=O)/C=C/c1ccc([N+](=O)[O-])o1 | 0.03 mM | 0.025 mM | 2.4 | 0.06 mM | –
18 | C[C@@H]1[C@H](C)N1CC(O)CNC(=O)C1OC1c1ccc([N+](=O)[O-])o1 (some centres not stated) | 0.025 mM | 0.012 mM | 1 | 0.012 mM | –
19 | C=CCNC(=O)c1cc([N+](=O)[O-])oc1C | 0.075 mM | 0.8 mM | 0.4 | 0.35 mM | –
20 | CC(C)(CO)NC(=O)c1ccc([N+](=O)[O-])o1 | 0.05 mM | 0.12 mM | 2.1 | 0.25 mM | 100 mM/kg

From ChEMBL document CHEMBL1125078, “Synthesis and evaluation of novel electrophilic nitrofuran carboxamides and carboxylates as radiosensitizers and bioreductively activated cytotoxins” (1990)
